Source: ChEMBL document CHEMBL3822431, “Hydroxychalcone inhibitors of Streptococcus mutans glucosyl transferases and biofilms as potential anticaries agents” (Bioorg Med Chem Lett, 2016)
The source made the active and inactive calls. The rule behind the calls is not given here.

Experiments:
Streptococcus mutans [1] = test: Growth inhibition of Streptococcus mutans UA159 after 16 hrs; assay type: organism-based
How it was run: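 S. mutans UA159 co-incubated with compound at various concentrations; growth measured at OD470.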

Streptococcus mutans [2] = test: Growth inhibition of Streptococcus mutans UA159 at 200 uM after 24 hrs; assay type: organism-based; conditions: for inhibition at 200 µM: Streptococcus mutans, UA159, 24 h, read-out: GI; for growth inhibition (GI): streptococcus mutans, in vivo, 24 h, 200 µM
How it was run: (§1)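 S. mutans UA159, S. sanguinis or S. gordonii co-incubated with compound at various concentrations; growth read as OD470; inhibition expressed relative to DMSO.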

Streptococcus mutans [3] = test: Inhibition of biofilm formation of Streptococcus mutans UA159 at 200 uM after 16 hrs by crystal violet staining; assay type: functional; conditions: for inhibition at 200 µM: UA159, 16 h
How it was run: (§2)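 S. mutans UA159 co-incubated with compound at various concentrations; biofilm quantified by crystal violet protocol, read at OD562.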

Streptococcus mutans [4] = test: Inhibition of biofilm formation of Streptococcus mutans UA159 after 16 hrs by crystal violet staining based serial dilution method; assay type: functional, organism-based; how it was run: as §2
Streptococcus mutans [5] = test: Selectivity index, ratio of growth inhibition IC50 for Streptococcus mutans UA159 to biofilm inhibition IC50 for Streptococcus mutans UA159
Streptococcus sanguinis = test: Growth inhibition of Streptococcus sanguinis SK36 at 200 uM after 24 hrs; conditions: SK36, 24 h, read-out: GI; how it was run: as §1
Streptococcus gordonii = test: Growth inhibition of Streptococcus gordonii at 200 uM after 24 hrs; assay type: organism-based; conditions: read-out: GI; how it was run: as §1
[6] = biological target: T1, Glucosyltransferase-SI (Streptococcus mutans serotype c (strain ATCC 700610 / UA159)) (UniProt P13470); test: Inhibition of Wild-type Streptococcus mutans UA159 glucosyltransferase C at 50 uM by coomassie blue staining based SDS-PAGE method
T1 sequence (whole entry): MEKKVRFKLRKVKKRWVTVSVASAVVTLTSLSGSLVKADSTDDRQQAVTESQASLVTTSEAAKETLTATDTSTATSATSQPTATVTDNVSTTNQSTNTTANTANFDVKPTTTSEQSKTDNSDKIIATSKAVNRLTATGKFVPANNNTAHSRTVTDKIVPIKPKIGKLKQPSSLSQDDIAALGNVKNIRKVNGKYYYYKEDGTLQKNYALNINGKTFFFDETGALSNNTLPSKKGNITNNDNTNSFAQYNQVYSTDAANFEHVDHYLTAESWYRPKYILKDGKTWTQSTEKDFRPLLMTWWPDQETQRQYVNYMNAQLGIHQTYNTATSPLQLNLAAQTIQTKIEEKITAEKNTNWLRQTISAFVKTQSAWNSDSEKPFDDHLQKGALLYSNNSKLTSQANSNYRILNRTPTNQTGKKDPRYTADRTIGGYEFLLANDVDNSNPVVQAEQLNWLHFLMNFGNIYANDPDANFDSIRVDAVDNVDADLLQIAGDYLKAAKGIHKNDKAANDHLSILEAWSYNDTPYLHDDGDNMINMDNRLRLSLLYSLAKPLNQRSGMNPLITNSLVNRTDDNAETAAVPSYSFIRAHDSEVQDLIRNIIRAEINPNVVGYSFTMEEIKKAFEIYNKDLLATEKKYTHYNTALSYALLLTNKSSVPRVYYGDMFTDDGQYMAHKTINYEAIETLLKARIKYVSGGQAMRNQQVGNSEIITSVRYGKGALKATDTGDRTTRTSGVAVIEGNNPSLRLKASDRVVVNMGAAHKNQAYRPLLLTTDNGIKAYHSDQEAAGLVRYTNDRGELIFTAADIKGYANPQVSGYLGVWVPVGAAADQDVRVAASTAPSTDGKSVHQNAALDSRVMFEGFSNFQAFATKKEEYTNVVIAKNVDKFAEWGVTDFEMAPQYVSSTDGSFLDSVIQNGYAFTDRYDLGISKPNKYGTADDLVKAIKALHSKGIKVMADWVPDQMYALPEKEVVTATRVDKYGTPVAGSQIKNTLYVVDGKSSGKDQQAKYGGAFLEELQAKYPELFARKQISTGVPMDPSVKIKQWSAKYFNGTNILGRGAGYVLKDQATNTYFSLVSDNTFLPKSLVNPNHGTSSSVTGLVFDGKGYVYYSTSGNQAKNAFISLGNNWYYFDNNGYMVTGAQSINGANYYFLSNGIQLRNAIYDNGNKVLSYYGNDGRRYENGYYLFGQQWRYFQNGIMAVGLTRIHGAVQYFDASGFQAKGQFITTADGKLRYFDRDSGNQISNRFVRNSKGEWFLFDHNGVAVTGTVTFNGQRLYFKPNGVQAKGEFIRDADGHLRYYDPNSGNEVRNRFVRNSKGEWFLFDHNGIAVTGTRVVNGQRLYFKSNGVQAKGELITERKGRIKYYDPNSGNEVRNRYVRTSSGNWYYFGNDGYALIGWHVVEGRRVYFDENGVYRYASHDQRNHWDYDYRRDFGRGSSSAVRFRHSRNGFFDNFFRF
How it was run: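 Compound (50 µM) added to overnight S. mutans UA159 wild-type cultures; Gtfs collected and concentrated from supernatants, run on SDS-PAGE in duplicate; one gel Coomassie blue stained for protein levels.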

[7] = biological target: T1, Glucosyltransferase-SI (Streptococcus mutans serotype c (strain ATCC 700610 / UA159)); test: Inhibition of Wild-type Streptococcus mutans UA159 glucosyltransferase C at 50 uM by zymography
How it was run: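 Compound (50 µM) added to overnight S. mutans UA159 wild-type cultures; Gtfs concentrated from supernatants, run on duplicate SDS-PAGE; second gel used for zymogram, glucan band intensity taken as Gtf activity.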

Streptococcus mutans [8] = test: Inhibition of biofilm formation of Streptococcus mutans UA159 at 25 to 100 uM by Syto9 staining based assay; assay type: functional, organism-based
How it was run: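 S. mutans UA159 wild type co-incubated with compound at various concentrations; resulting biofilms stained with Syto9 and examined by microscopy.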

[9] = Streptococcus mutans, UA159, 16 h, read-out: IC50
[10] = Streptococcus mutans, UA159, 16 h

O=C(/C=C/c1cccc(O)c1)c1ccccc1O
IC50 (Streptococcus mutans [1]; [9]): 32 µM
inhibition at 200 µM (Streptococcus mutans [2]): 86%
inhibition at 200 µM (Streptococcus mutans [3]): 84%
IC50 (Streptococcus mutans [4]; [10]): 64 µM

O=C(/C=C/c1ccccc1)c1ccc(O)cc1O [2',4'-DIHYDROXYCHALCONE]
growth inhibition (GI) (Streptococcus mutans [2]): Not Active
inhibition (Streptococcus mutans [3]): inactive

O=C(/C=C/c1ccc(O)cc1)c1ccccc1O
inhibition at 200 µM (Streptococcus mutans [2]): 48%
inhibition at 200 µM (Streptococcus mutans [3]): 27%

O=C(/C=C/c1cc(O)c(O)cc1O)c1ccccc1O (stereo in doubt; 18c)
IC50 (Streptococcus mutans [1]; [9]): 323 µM
Ratio IC50 (Streptococcus mutans [5]): 1.5
IC50 (Streptococcus mutans [4]): 224 µM

O=C(/C=C/c1ccccc1O)c1ccc(O)cc1O
growth inhibition (GI) (Streptococcus mutans [2]): Not Active
inhibition (Streptococcus mutans [3]): inactive

COc1ccc(/C=C/C(=O)c2cc(N(C)C)c(O)c(N(C)C)c2)cc1
growth inhibition (GI) (Streptococcus mutans [2]): Not Active
inhibition (Streptococcus mutans [3]): inactive

O=C(/C=C/c1ccc(O)cc1O)c1cccc(O)c1 (stereo in doubt; 9) [listing 1 of 2 here]
IC50 (Streptococcus mutans [1]): Not Active
inhibition at 200 µM (Streptococcus mutans [2]): 10%
inhibition at 200 µM (Streptococcus sanguinis): 10%
inhibition at 200 µM (Streptococcus mutans [3]): 93%
IC50 (Streptococcus mutans [4]): 32 µM
inhibition at 200 µM (Streptococcus gordonii): 10%

O=C(/C=C/c1ccc(O)cc1O)c1cccc(O)c1 (stereo in doubt; 9a)
Ratio IC50 (Streptococcus mutans [5]): 9.4
IC50 (Streptococcus mutans [4]): 68 µM

COc1ccc(/C=C/C(=O)c2ccc(OC)c(OC)c2)cc1O
inhibition at 200 µM (Streptococcus mutans [2]): 30%
inhibition at 200 µM (Streptococcus mutans [3]): 27%

COc1ccc(/C=C/C(=O)c2cc(O)ccc2O)cc1
inhibition at 200 µM (Streptococcus mutans [2]): 76%
inhibition at 200 µM (Streptococcus mutans [3]): 87%

COc1cc(/C=C/C(=O)c2ccccc2O)ccc1O
IC50 (Streptococcus mutans [1]; [9]): 44 µM
inhibition at 200 µM (Streptococcus mutans [2]): 85%
inhibition at 200 µM (Streptococcus mutans [3]): 86%
IC50 (Streptococcus mutans [4]; [10]): 61 µM

COc1cc(C(=O)/C=C/c2ccccc2O)ccc1O
IC50 (Streptococcus mutans [1]; [9]): 40 µM
inhibition at 200 µM (Streptococcus mutans [2]): 71%
inhibition at 200 µM (Streptococcus mutans [3]): 85%
IC50 (Streptococcus mutans [4]; [10]): 34 µM

COc1cc(/C=C/C(=O)c2ccc(O)cc2)cc(OC)c1OC
growth inhibition (GI) (Streptococcus mutans [2]): Not Active

O=C(/C=C/c1cc(O)c(O)cc1O)c1ccccc1O (stereo in doubt; 18d) [listing 1 of 2 here]
inhibition [6]: Active
inhibition [7]: Active

COc1ccc(/C=C/C(=O)c2ccc3c(c2)OCO3)cc1O
growth inhibition (GI) (Streptococcus mutans [2]): Not Active
inhibition (Streptococcus mutans [3]): inactive

O=C(/C=C/c1ccc(O)cc1O)c1cccc(O)c1 (stereo in doubt; 9) [listing 2 of 2 here]
inhibition (Streptococcus mutans [4]): Dose-dependent effect
inhibition (Streptococcus mutans [8]): Active

O=C(/C=C/c1ccccc1O)c1cccc(O)c1
growth inhibition (GI) (Streptococcus mutans [2]): Not Active

O=C(/C=C/c1cc(O)c(O)cc1O)c1ccccc1O (stereo in doubt; 18d) [listing 2 of 2 here]
IC50 (Streptococcus mutans [1]; read-out: IC50): 376 µM
Ratio IC50 (Streptococcus mutans [5]): 4.9
IC50 (Streptococcus mutans [4]): 76 µM

O=C(/C=C/c1cc(Cl)cc(Cl)c1O)c1cccc(O)c1
inhibition at 200 µM (Streptococcus mutans [2]): 82%
inhibition at 200 µM (Streptococcus mutans [3]): 81%
